Experimental data from publication PMC4928098 (NeuroImage, 2016).
Read-outs that look alike come from different tables or passages of the source.

Legend:
BCRP (ABCG2) = target: T1, BCRP (ABCG2) (Homo sapiens, UniProt Q9UNQ0); assay type: cell-based; details: for Percent Inhibition (%) of the fluorescent substrate: BCRP, mitoxantrone efflux, human cancer cells
T1 sequence (Q9UNQ0 1-655): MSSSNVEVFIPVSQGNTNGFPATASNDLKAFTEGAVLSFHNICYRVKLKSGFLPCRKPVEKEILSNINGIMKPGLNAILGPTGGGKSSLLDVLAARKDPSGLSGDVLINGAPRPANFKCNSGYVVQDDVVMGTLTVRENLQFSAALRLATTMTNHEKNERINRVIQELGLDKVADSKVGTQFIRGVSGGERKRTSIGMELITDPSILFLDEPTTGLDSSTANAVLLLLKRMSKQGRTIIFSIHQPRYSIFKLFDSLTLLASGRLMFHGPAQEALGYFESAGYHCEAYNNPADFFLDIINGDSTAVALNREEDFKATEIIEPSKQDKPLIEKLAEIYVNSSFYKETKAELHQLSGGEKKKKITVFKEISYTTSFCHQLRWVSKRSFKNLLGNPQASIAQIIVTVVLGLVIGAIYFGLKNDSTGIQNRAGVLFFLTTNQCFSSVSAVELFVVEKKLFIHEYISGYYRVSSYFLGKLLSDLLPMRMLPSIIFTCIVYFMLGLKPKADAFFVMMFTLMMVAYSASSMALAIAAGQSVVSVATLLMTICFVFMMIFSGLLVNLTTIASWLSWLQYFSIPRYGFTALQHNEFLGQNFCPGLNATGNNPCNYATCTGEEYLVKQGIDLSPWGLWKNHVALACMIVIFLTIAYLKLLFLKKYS
How it was run: (§1)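 Human cancer cells overexpressing a transporter, plus parental cells, were analysed by flow cytometry for efflux of a fluorescent probe: rhodamine-123 for P-gp, mitoxantrone for BCRP, calcein-AM for MRP1. Conditions were untreated parental cells, expressing cells with a transporter-specific inhibitor, expressing cells with test compound at 20 or 50 µM, and untreated expressing cells. Fluorescence was recorded on 10,000 cells and expressed as percent inhibition.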

MRP1 (ABCC1) = MRP1 (ABCC1) (Homo sapiens, UniProt P33527); assay type: cell-based; details: for Percent Inhibition (%) of the fluorescent substrate: Mrp1, calcein-AM efflux, human cancer cells
How it was run: as §1

P-gp (ABCB1) = P-gp (ABCB1) (Homo sapiens, UniProt P08183); assay type: cell-based; details: for Percent Inhibition (%) of the fluorescent substrate: P-gp, rhodamine-123 efflux, human cancer cells
How it was run: as §1

P-gp [1] = target: P-gp (Homo sapiens, UniProt P08183); test: Human PET imaging at baseline and during tariquidar infusion; assay type: in vivo
How it was run: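 Radioligand was given as a 376 ± 8 MBq bolus, followed by a 2-h dynamic PET with arterial sampling and HPLC metabolite separation. VT came from a three-tissue model including the acid metabolite, in six central regions. Paired one-tailed t-test.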

P-gp [2] = target: P-gp (Mus musculus, UniProt P21447); test: Ex vivo brain to plasma ratio of parent radioligand in P-gp knockout mice; details: P-gp KO mice, 30 min after iv injection, n=3
How it was run: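 Wild-type, P-gp KO, BCRP KO and P-gp/BCRP KO mice (n=3 per group, 25.3 ± 1.2 g) were anesthetised with 1.5% isoflurane in oxygen. Radioligand (166 ± 49 µCi; 826 ± 205 mCi/µmol) was given iv via tail-vein cannula. At 30 min, blood was taken by cardiac puncture and brain excised. Parent was quantified by reversed-phase radio-HPLC with γ-counting. Brain/plasma parent ratios were compared across groups (mean ± SEM).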

[3] = humans, ref Ryu et al., 2007, cited from earlier work
P-gp [4] = details: rats pretreated with tariquidar; ref Choi et al., 2016; cited from earlier work

Sequence of MRP1 (ABCC1) (P33527 whole entry): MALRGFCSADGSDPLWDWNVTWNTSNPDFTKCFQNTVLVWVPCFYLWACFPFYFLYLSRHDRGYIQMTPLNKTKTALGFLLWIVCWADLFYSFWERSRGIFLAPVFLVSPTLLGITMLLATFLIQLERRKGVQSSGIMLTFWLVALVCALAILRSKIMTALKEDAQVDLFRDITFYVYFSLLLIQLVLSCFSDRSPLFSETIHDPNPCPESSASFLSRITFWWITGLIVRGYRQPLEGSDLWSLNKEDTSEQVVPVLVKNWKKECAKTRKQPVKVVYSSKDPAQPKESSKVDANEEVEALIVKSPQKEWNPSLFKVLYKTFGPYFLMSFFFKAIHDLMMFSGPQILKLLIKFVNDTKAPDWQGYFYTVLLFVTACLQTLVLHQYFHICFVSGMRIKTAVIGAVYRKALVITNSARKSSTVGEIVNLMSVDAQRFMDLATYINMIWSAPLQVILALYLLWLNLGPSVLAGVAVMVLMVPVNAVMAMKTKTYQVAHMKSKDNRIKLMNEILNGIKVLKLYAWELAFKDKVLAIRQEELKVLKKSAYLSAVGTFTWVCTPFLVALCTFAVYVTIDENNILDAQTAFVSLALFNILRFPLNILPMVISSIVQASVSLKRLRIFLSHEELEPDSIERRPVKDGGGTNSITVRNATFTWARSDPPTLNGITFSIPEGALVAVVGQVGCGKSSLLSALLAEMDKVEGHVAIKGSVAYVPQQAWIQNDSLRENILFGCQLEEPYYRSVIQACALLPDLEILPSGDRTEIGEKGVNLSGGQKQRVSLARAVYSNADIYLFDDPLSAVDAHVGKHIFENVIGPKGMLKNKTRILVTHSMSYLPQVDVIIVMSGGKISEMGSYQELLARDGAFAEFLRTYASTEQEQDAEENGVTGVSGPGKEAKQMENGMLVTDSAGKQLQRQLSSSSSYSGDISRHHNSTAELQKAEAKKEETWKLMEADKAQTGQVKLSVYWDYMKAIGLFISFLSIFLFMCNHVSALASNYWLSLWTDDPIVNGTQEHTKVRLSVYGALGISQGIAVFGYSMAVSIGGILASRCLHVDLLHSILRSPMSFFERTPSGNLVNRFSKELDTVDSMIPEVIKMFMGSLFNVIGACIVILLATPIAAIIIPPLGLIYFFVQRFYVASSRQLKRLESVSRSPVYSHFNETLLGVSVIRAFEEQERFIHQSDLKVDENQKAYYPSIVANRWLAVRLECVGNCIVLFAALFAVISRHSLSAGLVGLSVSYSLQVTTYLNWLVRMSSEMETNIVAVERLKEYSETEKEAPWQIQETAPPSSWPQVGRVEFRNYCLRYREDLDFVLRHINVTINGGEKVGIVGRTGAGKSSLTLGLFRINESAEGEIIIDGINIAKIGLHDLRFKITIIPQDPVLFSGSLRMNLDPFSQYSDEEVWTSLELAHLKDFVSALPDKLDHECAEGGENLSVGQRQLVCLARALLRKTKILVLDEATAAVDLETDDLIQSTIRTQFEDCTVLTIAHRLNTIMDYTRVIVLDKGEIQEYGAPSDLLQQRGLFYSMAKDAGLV
Sequence of P-gp (ABCB1) (P08183 whole entry): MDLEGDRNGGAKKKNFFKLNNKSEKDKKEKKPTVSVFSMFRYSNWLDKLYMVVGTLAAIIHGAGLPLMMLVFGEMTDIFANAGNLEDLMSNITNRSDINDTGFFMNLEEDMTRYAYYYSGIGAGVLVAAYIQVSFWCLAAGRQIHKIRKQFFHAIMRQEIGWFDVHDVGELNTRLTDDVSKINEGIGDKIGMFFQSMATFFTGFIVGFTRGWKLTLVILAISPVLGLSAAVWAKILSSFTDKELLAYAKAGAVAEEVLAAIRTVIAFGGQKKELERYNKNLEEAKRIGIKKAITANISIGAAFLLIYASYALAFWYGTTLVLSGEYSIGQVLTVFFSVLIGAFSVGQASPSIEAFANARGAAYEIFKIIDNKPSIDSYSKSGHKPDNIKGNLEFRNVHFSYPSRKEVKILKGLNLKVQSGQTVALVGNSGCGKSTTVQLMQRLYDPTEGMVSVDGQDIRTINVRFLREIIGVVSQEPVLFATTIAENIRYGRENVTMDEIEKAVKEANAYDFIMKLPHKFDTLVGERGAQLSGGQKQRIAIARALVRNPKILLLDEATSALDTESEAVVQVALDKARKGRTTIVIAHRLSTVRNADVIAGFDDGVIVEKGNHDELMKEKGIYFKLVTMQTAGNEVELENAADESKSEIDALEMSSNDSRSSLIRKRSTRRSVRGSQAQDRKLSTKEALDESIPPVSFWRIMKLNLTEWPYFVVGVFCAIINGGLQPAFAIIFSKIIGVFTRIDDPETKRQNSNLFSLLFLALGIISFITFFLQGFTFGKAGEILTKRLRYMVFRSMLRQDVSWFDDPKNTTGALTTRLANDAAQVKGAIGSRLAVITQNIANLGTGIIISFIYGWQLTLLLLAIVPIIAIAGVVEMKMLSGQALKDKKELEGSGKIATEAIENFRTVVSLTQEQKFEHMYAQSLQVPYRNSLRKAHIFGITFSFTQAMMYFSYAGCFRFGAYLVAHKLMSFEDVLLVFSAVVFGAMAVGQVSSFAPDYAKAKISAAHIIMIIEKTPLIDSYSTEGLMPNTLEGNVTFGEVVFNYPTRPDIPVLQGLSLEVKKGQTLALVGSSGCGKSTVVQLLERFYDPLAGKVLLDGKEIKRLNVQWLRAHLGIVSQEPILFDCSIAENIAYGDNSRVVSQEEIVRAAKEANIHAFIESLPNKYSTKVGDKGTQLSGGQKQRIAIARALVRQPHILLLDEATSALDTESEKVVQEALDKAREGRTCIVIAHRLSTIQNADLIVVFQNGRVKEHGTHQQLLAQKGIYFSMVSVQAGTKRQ
Sequence of P-gp (Homo sapiens, UniProt P08183) (P08183 whole entry, the tested form may be a part): as the sequence (P08183 whole entry) above

With `COc1ccccc1N1CCN(CCN(C(=O)C2CCC(F)CC2)c2ccccn2)CC1` (stereo not shown) [FCWAY] the “Percent Inhibition (%) of the fluorescent substrate” value (from here on “Percent Inhibition (%)”) (BCRP (ABCG2); 20 uM) was 6.8%, the “Percent Inhibition (%)” value (BCRP (ABCG2); 50 uM) was 8.6% and the “Substrate status for transporter (in vitro substrate inhibition)” value (BCRP (ABCG2); BCRP overexpressing human cancer cells) was “weak substrate”. The “Percent Inhibition (%)” value (MRP1 (ABCC1); 20 uM) was 3.1%, the “Percent Inhibition (%)” value (MRP1 (ABCC1); 50 uM) was 5.4% and the “Substrate status for transporter (in vitro substrate inhibition)” value (MRP1 (ABCC1); MRP1 overexpressing human cancer cells) was “weak substrate”. For the same compound, the “Percent Inhibition (%)” value (P-gp (ABCB1); 20 uM) was 0.8%, the “Percent Inhibition (%)” value (P-gp (ABCB1); 50 uM) was 4.0% and the “Substrate status for transporter (in vitro substrate inhibition)” value (P-gp (ABCB1); P-gp overexpressing human cancer cells) was “weak substrate”.
In the case of `COc1ccccc1N1CCN(CCN(C(=O)c2ccc(F)cc2)c2ccccn2)CC1` [MPPF, reference compound], the “Percent Inhibition (%)” value (MRP1 (ABCC1); 20 uM) is reported as 13.1% and the “Percent Inhibition (%)” value (MRP1 (ABCC1); 50 uM) is reported as 19.9%.
In the case of `COc1ccccc1N1CCN(CCN(C(=O)C2CCC([18F])CC2)c2ccccn2)CC1` (stereo not shown) [^18F-FCWAY], the “Peak brain radioactivity uptake” value (P-gp [1]; baseline, after bolus injection, healthy subjects) is reported as “around 3 SUV”, the “Change of non-displaceable binding potential (BPND) after tariquidar” value (P-gp [1]; i.v. tariquidar treatment, n=8) is reported as “changed insignificantly” and the “Increase in mean distribution volume (VT) with tariquidar treatment” value (P-gp [1]; tariquidar 2 or 4 mg/kg iv infusion, six brain regions, n=8) is reported as 60–100%. The “Brain uptake (brain to plasma ratio) in comparison to wild type mice” value (P-gp [2]) was “increased”, the “Time of peak uptake in brain” value ([3]; with disulfiram administration) was “five to seven” and the “Time of peak in brain after injection” value ([3]; without disulfiram) was “one to three”.
For `O=C(O)[C@H]1CC[C@H]([18F])CC1` [^18F-FC], the “Estimated concentration in brain as percent of that of the parent radioligand” value (P-gp [1]; during most of the scan, radiometabolite) was 2–3% and the “Concentration in brain compared to the total radioactivity” value (P-gp [1]; estimated by compartmental modeling, radiometabolite) was ~ 5%.
In the case of `COc1ccccc1N1CCN(CCN(C(=O)C2CCC(C[18F])CC2)c2ccccn2)CC1` (stereo not shown) [^18F-Mefway], the “Increase of brain uptake after tariquidar pretreatment” value (P-gp [4]) is listed as 1.6 fold.
With `CNC(=O)C(CCN1CCC(O)(c2ccc(Cl)cc2)CC1)(c1ccccc1)c1ccccc1` [dLop, desmethyl-loperamide, reference compound] the “Percent Inhibition (%)” value (P-gp (ABCB1); 20 uM) was 10.0% and the “Percent Inhibition (%)” value (P-gp (ABCB1); 50 uM) was 25.0%.
